Where a name gives a salt, the structure may show the parent alone.
What follows are compounds tested on MT4 (assay: Cell culture inhibitory concentration against spread of HIV-I infection in MT-4 cells was determined). Conditions: Homo sapiens, read-out: CIC95.
Type: functional
How it was run: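 Spread of HIV-1 infection in MT-4 cell culture; the read-out is HIV-1 p24 core antigen by ELISA. The value is the lowest concentration giving ≥95% inhibition of infection spread (CIC95).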
`CCc1cc(NCc2cc(C)c(C)cc2OC)c(O)nc1C` was tested, and the IC95 was 13 nM.
With `CCc1cc(NCc2ccccc2OC)c(O)nc1C` the IC95 was 400 nM.
Work on `CC(C)=CCN1Cc2cccc3[nH]c(=S)n(c23)C[C@@H]1C` yielded an IC95 of 200 nM.
`CCc1cc(NCc2cc(C)c(C)nc2OC)c(O)nc1C` showed an IC95 of 50 nM.
`CCc1cc(NCc2cccnc2OC)c(O)nc1C` gave an IC95 of 800 nM.
Work on `Cc1ccnc2c1NC(=O)c1cccnc1N2C1CC1` [NEVIRAPINE] yielded an IC95 of 100 nM.
With `CCNc1cccnc1N1CCN(C(=O)c2cc3cc(OC)ccc3[nH]2)CC1` [ATEVIRDINE MESYLATE] the IC95 was 1500 nM.
`CCc1cc(NCc2cc(CC)c(C)nc2OC)c(O)nc1C` was tested, and the IC95 was 13 nM.
With `CCOCn1c(Sc2ccccc2)c(CC)c(=O)[nH]c1=O` the IC95 was 100 nM.
In the case of `CCc1cc(NCc2nc(C)c(C)cc2OC)c(O)nc1C`, the IC95 is reported as 100 nM.
`CCc1cc(NCc2nc3c(Cl)ccc(Cl)c3o2)c(O)nc1C` [L-697661] gave an IC95 of 50 nM.

These compounds were tested against Human immunodeficiency virus type 1 reverse transcriptase (Human immunodeficiency virus 1, UniProt Q72547) (assay: In vitro inhibitory concentration against HIV-1 reverse transcriptase using rC-dG template primer). Conditions: not given.
`CCc1cc(NCc2ccccc2[N+](=O)[O-])c(=O)[nH]c1C` showed an IC50 of 530 nM.
`CCc1cc(NCc2ccc(C)cc2OC)c(O)nc1C` gave an IC50 of 32 nM.
`CCc1cc(CCc2cc(CC)c(C)nc2O)c(O)nc1C` showed an IC50 of 400 nM.
`CCc1cc(NCc2ccncc2OC)c(=O)[nH]c1C` gave an IC50 of 110000 nM.
`CCc1cc(NCc2cc(C)c(C)cc2OC)c(O)nc1C` was tested, and the IC50 was 8 nM.
`CCc1ccccc1CNc1cc(CC)c(C)[nH]c1=O` showed an IC50 of 6900 nM.
`CCc1cc(NCc2nc(CC)c(C)cc2OC)c(O)nc1C` showed an IC50 of 70 nM.
`CCc1cc(NCc2ccccc2OC)c(O)nc1C` gave an IC50 of 265 nM.
In the case of `CC(C)=CCN1Cc2cccc3[nH]c(=S)n(c23)C[C@@H]1C`, the IC50 is reported as 70 nM.
With `CCc1cc(NCc2ccc(OC)cc2)c(O)nc1C` the IC50 was 7500 nM.
For `CCc1cc(NCc2cc(C)c(C)nc2OC)c(O)nc1C`, the IC50 was 9 nM.
`CCc1cc(NCc2cccnc2OC)c(O)nc1C` showed an IC50 of 680 nM.
`CCc1cc(NCc2cc(C)ccc2OC)c(O)nc1C` showed an IC50 of 23 nM.
`CCc1cc(NCc2nc3c(cc2OC)CCCC3)c(O)nc1C` showed an IC50 of 47 nM.
With `CCc1cc(NCc2c(C)cccc2OC)c(=O)[nH]c1C` the IC50 was 1300 nM.
Compound `CCc1cc(NCc2cc(CC)c(C)nc2OC)c(O)nc1C` has an IC50 of 19 nM.
Work on `CCc1cc(NCc2cccc(OC)c2)c(=O)[nH]c1C` yielded an IC50 of 1250 nM.
With `CCc1cc(NCc2cccc(C)c2OC)c(O)nc1C` the IC50 was 3800 nM.
Compound `CCOCn1c(Sc2ccccc2)c(CC)c(=O)[nH]c1=O` has an IC50 of 32 nM.
`CCc1cc(NCc2nc(C)c(C)cc2OC)c(O)nc1C` was tested, and the IC50 was 70 nM.
`CCc1cc(NCc2cnccc2OC)c(=O)[nH]c1C` showed an IC50 of 10000 nM.
`CCc1cc(NCc2ccccc2C#N)c(=O)[nH]c1C` showed an IC50 of 790 nM.
For `CCc1cc(NCc2ccccc2C(F)(F)F)c(=O)[nH]c1C`, the IC50 was 12500 nM.
For `CCc1cc(CCc2nc3ccccc3o2)c(O)nc1C`, the IC50 was 20 nM.
With `CCc1ccc(CNc2cc(CC)c(C)nc2O)c(OC)c1` the IC50 was 510 nM.
Work on `CCc1cc(NCc2ccccc2COC)c(O)nc1C` yielded an IC50 of 35500 nM.
`CCOc1ccccc1CNc1cc(CC)c(C)nc1O` showed an IC50 of 350 nM.
In the case of `CCc1cc(CNc2cc(CC)c(C)[nH]c2=O)c(OC)cc1C`, the IC50 is reported as 33 nM.
With `CCc1cc(NCc2cc3ccccc3nc2OC)c(O)nc1C` the IC50 was 34 nM.
`CCc1cc(NCc2ccccc2F)c(O)nc1C` was tested, and the IC50 was 1400 nM.
For `CCc1cc(NCc2cc3c(nc2OC)CCCC3)c(O)nc1C`, the IC50 was 35 nM.
With `CCc1cc(NCc2ccccc2O)c(=O)[nH]c1C` the IC50 was 4600 nM.
For `CCc1cc(NCc2cc3c(cc2OC)CCC3)c(=O)[nH]c1C`, the IC50 was 40 nM.
With `CCc1cc(NCc2nc3c(cc2OC)CCC3)c(O)nc1C` the IC50 was 40 nM.
With `CCc1cc(CNc2cc(CC)c(C)nc2O)c(O)nc1C` the IC50 was 91 nM.
In the case of `CCc1cc(CCc2cc(CC)c(C)nc2OC)c(O)nc1C`, the IC50 is reported as 65 nM.
`CCc1cc(NCc2ccccc2C)c(O)nc1C` gave an IC50 of 2200 nM.
`CCc1cc(NCc2ccccc2SC)c(=O)[nH]c1C` gave an IC50 of 1500 nM.
`CCc1cc(NCc2ncccc2OC)c(=O)[nH]c1C` showed an IC50 of 1550 nM.
`CCc1cc(NCc2ccccc2N)c(O)nc1C` gave an IC50 of 28000 nM.
In the case of `CCc1cc(NCc2ccccc2Cl)c(O)nc1C`, the IC50 is reported as 1450 nM.
For `CCc1ccc(OC)c(CNc2cc(CC)c(C)nc2O)c1`, the IC50 was 32 nM.

Source: ChEMBL document CHEMBL1127029, “Synthesis and evaluation of 2-pyridinone derivatives as specific HIV-1 reverse transcriptase inhibitors. 3. Pyridyl and phenyl analogs of 3-aminopyridin-2(1H)-one” (J Med Chem, 1993)
